Source: ChEMBL document CHEMBL1136878, “6-amino-4-oxo-1,3-diphenyl-2-thioxo-1,2,3,4-tetrahydropyrimidine-5-carbonyl derivatives as a new class of potent inhibitors of Interleukin-8-induced neutrophil chemotaxis” (Bioorg Med Chem, 2009)
Activity calls are given as the source filed them. The calls are words filed in the database; no cut-off is given here.

Tests used:
[1] = tested on: Neutrophil; assay: Inhibition of chemotaxis in human neutrophils assessed as inhibition of IL8-induced migration by Boyden chamber assay; type: functional, cell-based
Summary of the method: (§1)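 Donor blood neutrophils (dextran sedimentation, Ficoll-Hypaque, hypotonic lysis; >97% pure), preincubated with compound 15 min at room temperature. 4 × 10^5 cells in upper compartment of blind-well chamber, 3 µm cellulose ester filter. Lower compartment: IL-8 10^-9 M, fMLP 10^-8 M or C5a 10^-9 M. Incubation 37 °C, 45 min. Leading-front distance read at ×400, five fields/filter, duplicates. Net migration = stimulated minus spontaneous. IC50 by nonlinear regression, mean of ≥3 experiments.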

[2] = tested on: Neutrophil; assay: Inhibition of chemotaxis in human neutrophils assessed as inhibition of fMLP-induced migration by Boyden chamber assay; type: functional, cell-based; summary of the method: as §1
[3] = Cytotoxicity against human neutrophils assessed as cell viability by ethidium bromide-fluorescein diacetate test; type: cell-based, Neutrophil; design: concentration or dose not given beside the values; details: read-out: Activity
Summary of the method: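 Neutrophils (2 × 10^6/mL) from healthy donor blood, incubated 2 h at 37 °C in CO2 atmosphere with compounds. Cells then stained with fluorescein diacetate/ethidium bromide in HBSS, 10 min at room temperature. Scored under UV dark-field: green = intact membrane (viable), red nucleus = necrotic; percentage viable cells.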

[4] = tested on: Neutrophil; assay: Inhibition of chemotaxis in human neutrophils assessed as inhibition of C5a-induced migration by Boyden chamber assay; type: functional, cell-based; summary of the method: as §1
[5] = tested on: Mus musculus; assay: Inhibition of chemotaxis in zymosan-induced peritonitis Swiss mouse model assessed as number of peritoneal granulocytes per cavity at 3 mg/kg, po pretreated 1 hr before zymosan-challenge measured 4 hrs post inducer challenge (Rvb=27.1+/-3.5 million); type: functional
[6] = tested on: Mus musculus; assay: Inhibition of chemotaxis in zymosan-induced peritonitis Swiss mouse model assessed as number of peritoneal cells per cavity at 3 mg/kg, po pretreated 1 hr before zymosan-challenge measured 4 hrs post inducer challenge (Rvb=31.5+/-1.2 million); type: functional
[7] = tested on: Mus musculus; assay: Inhibition of chemotaxis in zymosan-induced peritonitis Swiss mouse model assessed as peritoneal protein concentration at 3 mg/kg, po pretreated 1 hr before zymosan-challenge measured 4 hrs post inducer challenge (Rvb=1961+/-160 µg/mL)
[8] = target: T1, C-X-C chemokine receptor type 1 (Homo sapiens) (UniProt P25024); assay: Binding affinity to CXCR1
T1 sequence (whole entry): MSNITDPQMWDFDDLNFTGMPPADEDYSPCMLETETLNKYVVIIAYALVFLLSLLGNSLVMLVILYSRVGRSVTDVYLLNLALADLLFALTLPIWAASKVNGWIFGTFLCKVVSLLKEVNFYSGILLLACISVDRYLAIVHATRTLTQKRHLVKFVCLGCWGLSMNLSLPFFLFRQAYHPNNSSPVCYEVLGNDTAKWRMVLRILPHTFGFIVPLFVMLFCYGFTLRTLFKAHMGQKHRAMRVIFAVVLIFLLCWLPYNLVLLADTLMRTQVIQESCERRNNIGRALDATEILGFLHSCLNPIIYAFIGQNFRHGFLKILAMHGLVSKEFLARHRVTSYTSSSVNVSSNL

[9] = target: T2, C-X-C chemokine receptor type 2 (Homo sapiens) (UniProt P25025); assay: Binding affinity to CXCR2
T2 sequence (whole entry): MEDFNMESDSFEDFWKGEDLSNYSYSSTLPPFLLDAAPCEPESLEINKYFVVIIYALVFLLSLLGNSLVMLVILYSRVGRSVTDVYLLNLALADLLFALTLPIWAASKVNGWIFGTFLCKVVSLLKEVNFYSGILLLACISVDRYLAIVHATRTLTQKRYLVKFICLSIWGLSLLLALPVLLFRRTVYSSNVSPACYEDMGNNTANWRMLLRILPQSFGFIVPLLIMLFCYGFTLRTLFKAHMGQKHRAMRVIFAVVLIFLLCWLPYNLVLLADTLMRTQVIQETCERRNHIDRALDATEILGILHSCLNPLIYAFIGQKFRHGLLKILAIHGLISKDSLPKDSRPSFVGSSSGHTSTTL

[10] = tested on: Mus musculus; assay: Inhibition of chemotaxis in zymosan-induced peritonitis Swiss mouse model assessed as peritoneal protein concentration at 50 mg/kg, po pretreated 1 hr before zymosan-challenge measured 4 hrs post inducer challenge (Rvb=1961+/-[…]); type: functional
[11] = tested on: Mus musculus; assay: Inhibition of chemotaxis in zymosan-induced peritonitis Swiss mouse model assessed as number of peritoneal granulocytes per cavity at 50 mg/kg, po pretreated 1 hr before zymosan-challenge measured 4 hrs post inducer challenge (Rvb=27.1+/-3.5 million); type: functional
[12] = tested on: Mus musculus; assay: Inhibition of chemotaxis in zymosan-induced peritonitis Swiss mouse model assessed as number of peritoneal cells per cavity at 50 mg/kg, po pretreated 1 hr before zymosan-challenge measured 4 hrs post inducer challenge (Rvb=31.5+/-1.2 million); type: functional

Q: For `COC(=O)c1c(NCCc2ccc(S(N)(=O)=O)cc2)n(-c2ccccc2)c(=S)n(-c2ccccc2)c1=O`, which IC50 [1] is on record?
A: The IC50 was 10.8 nM.

Q: And the Activity [2]?
A: The Activity was “inactive”.

Q: And the viability [3]?
A: Its viability is at least 94%.

Q: Which results are given for `CC(=O)c1c(N2CCN(C)CC2)n(-c2ccccc2)c(=S)n(-c2ccccc2)c1=O`?
A: IC50 [1]: 14.8 nM; Activity [2]: inactive; viability [3]: ≥ 94%

Q: What does the source list for `CCOC(=O)c1c(NCCN(C)C)n(-c2ccccc2)c(=S)n(-c2ccccc2)c1=O`?
A: IC50 [1]: 0.1 nM; Activity [2]: inactive; Activity [4]: inactive; viability [3]: ≥ 94%

Q: With `C[C@@H]1C[C@H]2[C@@H]3CCC4=CC(=O)C=C[C@]4(C)[C@@]3(F)[C@@H](O)C[C@]2(C)[C@@]1(O)C(=O)CO` [DEXAMETHASONE] as the compound, how does the Activity [5] read?
A: Its Activity is 18.5 million.

Q: What about the Activity [6] of the same compound?
A: The Activity was 22 million.

Q: What about the Activity [7] of the same compound?
A: The Activity was 1400 µg/mL.

Q: Which IC50 [1] does the source give for `CCOC(=O)c1c(NCCNc2ccccc2)n(-c2ccccc2)c(=S)n(-c2ccccc2)c1=O` here?
A: The IC50 was 0.61 nM.

Q: What about the Activity [2] of the same compound?
A: Its Activity is “inactive”.

Q: And the viability [3]?
A: Its viability is at least 94%.

Q: What about the Activity [8] of the same compound?
A: The Activity was “inactive”.

Q: And the Activity [9]?
A: The Activity was “inactive”.

Q: What does the source list for `CCOC(=O)c1c(NCCCN(C)C)n(-c2ccccc2)c(=S)n(-c2ccccc2)c1=O`?
A: IC50 [1]: 3.89 nM; Activity [2]: inactive; viability [3]: ≥ 94%

Q: Which IC50 [1] does the source give for `COC(=O)c1c(NCC(OC)OC)n(-c2ccccc2)c(=S)n(-c2ccccc2)c1=O` here?
A: The IC50 was 31.2 nM.

Q: What about the Activity [2] of the same compound?
A: The Activity was “inactive”.

Q: What about the viability [3] of the same compound?
A: Its viability is at least 94%.

Q: Which results are given for `CCOC(=O)c1c(NCCN(CC)CC)n(-c2ccccc2)c(=S)n(-c2ccccc2)c1=O`?
A: Activity [10]: 1520 µg/mL; Activity [11]: 17.7 million; Activity [12]: 23.8 million; IC50 [1]: 0.02 nM; Activity [2]: inactive; Activity [4]: inactive; viability [3]: ≥ 94%; Activity [8]: inactive; Activity [9]: inactive

Q: For `CCOC(=O)c1c(NCCc2ccccn2)n(-c2ccccc2)c(=S)n(-c2ccccc2)c1=O`, which IC50 [1] is on record?
A: Its IC50 is 0.49 nM.

Q: What about the Activity [2] of the same compound?
A: Its Activity is “inactive”.

Q: What about the viability [3] of the same compound?
A: The viability was at least 94%.

Q: What about the Activity [8] of the same compound?
A: The Activity was “inactive”.

Q: What about the Activity [9] of the same compound?
A: The Activity was “inactive”.

Q: Which results are given for `CCOC(=O)c1c(NCCN2CCOCC2)n(-c2ccccc2)c(=S)n(-c2ccccc2)c1=O`?
A: IC50 [1]: 172 nM; Activity [2]: inactive; viability [3]: ≥ 94%

Q: Which IC50 [1] does the source give for `CCOC(=O)c1c(NCCC2CCCN2C)n(-c2ccccc2)c(=S)n(-c2ccccc2)c1=O` (stereo unspecified) here?
A: The IC50 was 1.61 nM.

Q: What about the Activity [2] of the same compound?
A: Its Activity is “inactive”.

Q: And the viability [3]?
A: The viability was at least 94%.

Q: And the Activity [8]?
A: Its Activity is “inactive”.

Q: And the Activity [9]?
A: Its Activity is “inactive”.

Q: Which results are given for `CCN(CC)CCNc1c(C(=O)OC(C)C)c(=O)n(-c2ccccc2)c(=S)n1-c1ccccc1`?
A: IC50 [1]: 0.21 nM; Activity [2]: inactive; Activity [4]: inactive; viability [3]: ≥ 94%

Q: Which results are given for `COC(=O)c1c(NCCc2c[nH]c3ccccc23)n(-c2ccccc2)c(=S)n(-c2ccccc2)c1=O`?
A: IC50 [1]: 29.6 nM; Activity [2]: inactive; viability [3]: ≥ 94%

Q: For `CCOC(=O)c1c(NCCN2CCCCC2)n(-c2ccccc2)c(=S)n(-c2ccccc2)c1=O`, which IC50 [1] is on record?
A: Its IC50 is 85.4 nM.

Q: And the Activity [2]?
A: The Activity was “inactive”.

Q: What about the viability [3] of the same compound?
A: The viability was at least 94%.

Q: Which results are given for `CC(=O)c1c(NCCN(C)C)n(-c2ccccc2)c(=S)n(-c2ccccc2)c1=O`?
A: IC50 [1]: 6.86 nM; Activity [2]: inactive; viability [3]: ≥ 94%

Q: Which results are given for `CCOC(=O)c1c(NCCOC)n(-c2ccccc2)c(=S)n(-c2ccccc2)c1=O`?
A: IC50 [1]: 1.36 nM; Activity [2]: inactive; viability [3]: ≥ 94%; Activity [8]: inactive; Activity [9]: inactive

Q: Which IC50 [1] does the source give for `COC(=O)c1c(NCCN(C)C)n(-c2ccccc2)c(=S)n(-c2ccccc2)c1=O` here?
A: Its IC50 is 3.32 nM.

Q: And the Activity [2]?
A: Its Activity is “inactive”.

Q: What about the viability [3] of the same compound?
A: The viability was at least 94%.

Q: Which results are given for `CC(C)OC(=O)c1c(NCCN(C)C)n(-c2ccccc2)c(=S)n(-c2ccccc2)c1=O`?
A: IC50 [1]: 0.18 nM; Activity [2]: inactive; Activity [4]: inactive; viability [3]: ≥ 94%
